Test results taken from ChEMBL document CHEMBL1124904, “7-Oxabicyclo[2.2.1]heptyl carboxylic acids as thromboxane A2 antagonists: aza omega-chain analogues” (J Med Chem, 1990).

Assays:
[1] = test system: Cavia porcellus; experiment: Evaluated for the percent inhibition of arachidonate-induced dynamic compliance at 3 min after dosing (0.1 mg/kg iv) in anesthetized guinea pig.; format: functional
Procedure, shortened: (§1)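 Anesthetized guinea pig dosed iv with antagonist at 0.1 mg/kg (some at 1.0 mg/kg). Arachidonic acid 0.5 mg/kg iv given as challenge 3 or 60 min later. Airway resistance, dynamic compliance and blood pressure recorded; percent inhibition of each response.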

[2] = species on record: Bos taurus; experiment: Evaluated for its specificity by inhibition of PGE-2 and arachidonic acid (substrate) biosynthesis, enzyme source is Bovine seminal Vesicles; format: functional
Procedure, shortened: (§2)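 Microsomal enzyme preparations from human platelet, bovine seminal vesicles or bovine aorta, given arachidonic acid or PGH2 as substrate. Products measured: TxB2, PGE2 or 6-keto-PGF1α. IC50 reported.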

[3] = species on record: Homo sapiens; experiment: Evaluated for its specificity to inhibit the aggregation of human platelets induced by Collagen at concentration of 10 ug/mL; format: functional; conditions: read-out: I50
Procedure, shortened: (§3)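 Human platelet aggregation with agonist ADP 20 μM, collagen 10 or 20 μg/mL, or epinephrine 10 μM (primary and secondary phases scored separately); I50 reported.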

[4] = species on record: Homo sapiens; experiment: Evaluated for ability to inhibit platelet aggregation of human platelet-rich plasma (PRP) induced by 11.9-epoxymethano-PGH2.; format: functional; conditions: Homo sapiens, Plasma; read-out: I50
Procedure, shortened: (§4)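 Human PRP aggregation induced by U-46,619 (11,9-epoxymethano-PGH2, stable PGH2/TxA2 mimic) at 5 or 10 μM; I50 reported. Values are single determinations unless otherwise noted.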

[5] = test system: Cavia porcellus; experiment: Evaluated for the percent inhibition of arachidonate-induced hypertension resulting in decreases in blood pressure at 3 min after dosing (0.1 mg/kg iv) in anesthetized guinea pig.; format: functional; procedure, shortened: as §1
[6] = species on record: Homo sapiens; experiment: Evaluated for its specificity to inhibit the aggregation of human platelets induced by Epinephrine(2 degree phase) at concentration of 10 uM; format: functional; conditions: read-out: I50; procedure, shortened: as §3
[7] = species on record: Bos taurus; experiment: Evaluated for its specificity by inhibition of 6-keto-PGF1-alpha and arachidonic acid (substrate) biosynthesis, enzyme source is Bovine Aorta; format: functional; procedure, shortened: as §2
[8] = species on record: Cavia porcellus; experiment: Evaluated for its potency in Guinea pig trachea (GPT) spirals in the presence of increasing concentrations; format: functional; conditions: Cavia porcellus, Trachea
Procedure, shortened: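 Guinea pig tracheal spirals contracted by U-46,619 in cumulative dose-response curves, repeated with increasing antagonist concentrations; Kb from analysis of the rightward shift.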

[9] = test system: Cavia porcellus; experiment: Evaluated for the percent inhibition of arachidonate-induced dynamic compliance at 60 min after dosing (0.1 mg/kg iv) in anesthetized guinea pig.; format: functional; procedure, shortened: as §1
[10] = species on record: Homo sapiens; experiment: Evaluated for its specificity to inhibit the aggregation of human platelets induced by Epinephrine(1 degree phase) at concentration of 10 uM; format: functional; conditions: read-out: I50; procedure, shortened: as §3
[11] = species on record: Homo sapiens; experiment: Evaluated for its specificity to inhibit the aggregation of human platelets induced by U-46,619 at concentration of 5 uM; format: functional; conditions: read-out: I50; procedure, shortened: as §4
[12] = species on record: Rattus norvegicus; experiment: Evaluated for its potency Rat aorta (RA) strips in the presence of increasing concentrations; format: functional
Procedure, shortened: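 Rat aortic strips contracted by U-46,619 in cumulative dose-response curves, repeated with increasing antagonist concentrations; Kb from analysis of the rightward shift.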

[13] = species on record: Homo sapiens; experiment: Evaluated for its specificity to inhibit the aggregation of human platelets induced by ADP at concentration of 20 uM; format: functional; conditions: read-out: I50; procedure, shortened: as §3
[14] = test system: Cavia porcellus; experiment: Evaluated for the percent inhibition of arachidonate-induced air-way resistance at 60 min after dosing (0.1 mg/kg iv) in anesthetized guinea pig.; format: functional; procedure, shortened: as §1
[15] = test system: Cavia porcellus; experiment: Evaluated for the percent inhibition of arachidonate-induced hypertension resulting in decreases in blood pressure at 60 min after dosing (0.1 mg/kg iv) in anesthetized guinea pig.; format: functional; procedure, shortened: as §1
[16] = species on record: Homo sapiens; experiment: Evaluated for its specificity by inhibition of TXB2 and PGH-2 (substrate) biosynthesis, enzyme source is human platelets.; format: functional; procedure, shortened: as §2
[17] = species on record: Homo sapiens; experiment: Evaluated for its specificity by inhibition of PGE-2 and arachidonic acid (substrate) biosynthesis, enzyme source is human platelets.; format: functional; procedure, shortened: as §2
[18] = species on record: Homo sapiens; experiment: Evaluated for its specificity by inhibition of PGE-2 and PGH-2 (substrate) biosynthesis, enzyme source is human platelets.; format: functional; procedure, shortened: as §2
[19] = species on record: Homo sapiens; experiment: Evaluated for its specificity to inhibit the aggregation of human platelets induced by Collagen at concentration of 20 ug/mL; format: functional; conditions: read-out: I50; procedure, shortened: as §3
[20] = species on record: Bos taurus; experiment: Evaluated for its specificity by inhibition of 6-keto-PGF1-alpha and PGH-2 (substrate) biosynthesis, enzyme source is Bovine Aorta; format: functional; procedure, shortened: as §2
[21] = target: T1, Thromboxane A2 receptor (Homo sapiens, UniProt P21731); experiment: Binding affinity was determined from the inhibition of [3H]-SQ 29,548 binding to Thromboxane A2 receptor in human platelet membranes.; format: cell membranes
T1 sequence (P21731 whole entry): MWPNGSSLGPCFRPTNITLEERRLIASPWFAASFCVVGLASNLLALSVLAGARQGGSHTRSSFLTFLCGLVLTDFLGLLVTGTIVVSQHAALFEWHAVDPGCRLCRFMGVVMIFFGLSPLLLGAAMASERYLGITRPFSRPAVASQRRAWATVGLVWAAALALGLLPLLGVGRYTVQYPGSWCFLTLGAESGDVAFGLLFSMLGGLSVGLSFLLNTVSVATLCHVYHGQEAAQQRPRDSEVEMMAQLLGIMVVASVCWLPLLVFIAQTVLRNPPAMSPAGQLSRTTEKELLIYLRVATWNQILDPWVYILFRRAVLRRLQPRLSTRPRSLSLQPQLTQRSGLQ
Procedure, shortened: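 Radioligand binding to human platelet membranes with [5,6-3H2]-SQ 29,548 as tracer; Kd derived from inhibition of specific binding.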

[22] = species on record: Homo sapiens; experiment: Ability to inhibit platelet aggregation of human platelet-rich plasma (PRP) induced by 800 uM of AA-IPA (arachidonic acid); format: functional; conditions: Homo sapiens, Plasma; read-out: I50
Procedure, shortened: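 Human platelet-rich plasma; aggregation triggered by arachidonic acid at 800 μM. Test acids were also checked against ADP (20 μM)-induced aggregation. I50 taken as the concentration inhibiting aggregation.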

[23] = species on record: Homo sapiens; experiment: Evaluated for its specificity to inhibit the aggregation of human platelets induced by U-46,619 at concentration of 10 uM; format: functional; conditions: read-out: I50; procedure, shortened: as §4
[24] = test system: Cavia porcellus; experiment: Evaluated for the percent inhibition of arachidonate-induced air-way resistance at 3 min after dosing (0.1 mg/kg iv) in anesthetized guinea pig.; format: functional; procedure, shortened: as §1
[25] = species on record: Homo sapiens; experiment: Evaluated for its specificity by inhibition of TXB2 and arachidonic acid (substrate) biosynthesis, enzyme source is human platelets.; format: functional; conditions: read-out: I50; procedure, shortened: as §2

- IC50 [2]: > 1000 µM
- IC50 [3]: 0.19 µM
- IC50 [4]: 0.24 µM
- IC50 [6]: 0.04 µM
- IC50 [7]: > 1000 µM
- IC50 [10]: > 1000 µM
- IC50 [11]: 0.22 µM
- IC50 [13]: > 1000 µM
- IC50 [16]: > 1000 µM
- IC50 [17]: > 1000 µM
- IC50 [18]: > 1000 µM
- IC50 [19]: 0.56 µM
- IC50 [20]: > 1000 µM
- Kd [21]: 0.0496 µM
- IC50 [22]: 0.18 µM
- IC50 [23]: 0.24 µM
- IC50 [25]: > 1000 µM
SMILES: CCCCCCCC(=O)NCC(=O)NCC1C2CCC(O2)C1C/C=C/CCCC(=O)O (single isomer, unassigned; (-))
- Inhibition [1]: 86%
- Inhibition [5]: 195%
- Kb [8]: 0.003 µM
- Inhibition [9]: 22%
- Kb [12]: 0.0088 µM
- Inhibition [14]: 23%
- Inhibition [15]: 90%
- Inhibition [24]: 96%
